Screening data deposited in PubChem BioAssay by Sanford-Burnham Center for Chemical Genomics.
PABP polyA inh = PABP poly(A) RNA binding inhibitors, primary screen, biochemical, fluorescence polarization, uHTS; AID 2014, 2009; actives 1% (n = 290,000); inhibition, % at 35 µM; Polyadenylate-binding protein 1 (Homo sapiens), P11940;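 note: calls also rest on retests at 20 µM and on dose response follow-up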
Target sequence (P11940 whole entry, looked up): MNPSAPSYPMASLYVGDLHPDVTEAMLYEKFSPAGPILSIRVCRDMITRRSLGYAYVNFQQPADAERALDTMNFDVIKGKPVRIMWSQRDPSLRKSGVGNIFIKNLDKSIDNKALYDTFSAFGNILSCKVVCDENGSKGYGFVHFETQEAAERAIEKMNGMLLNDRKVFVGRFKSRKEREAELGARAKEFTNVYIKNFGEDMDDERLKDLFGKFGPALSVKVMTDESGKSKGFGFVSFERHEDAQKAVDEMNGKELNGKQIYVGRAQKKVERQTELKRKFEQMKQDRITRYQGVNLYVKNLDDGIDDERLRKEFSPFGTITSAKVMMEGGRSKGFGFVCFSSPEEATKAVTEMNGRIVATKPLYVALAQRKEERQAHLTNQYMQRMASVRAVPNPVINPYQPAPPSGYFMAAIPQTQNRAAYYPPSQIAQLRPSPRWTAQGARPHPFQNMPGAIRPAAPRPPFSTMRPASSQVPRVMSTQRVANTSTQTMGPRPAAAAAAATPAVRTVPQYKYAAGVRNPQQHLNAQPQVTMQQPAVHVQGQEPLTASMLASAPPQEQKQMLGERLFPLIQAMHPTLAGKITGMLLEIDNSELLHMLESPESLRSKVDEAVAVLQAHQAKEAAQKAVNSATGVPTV
MLLE-PAM2 inh = inhibitors of PABP1 MLLE–PAM2 peptide binding, primary screen, biochemical, fluorescence polarization, FITC-PAM2, GST-MLLE | Polyadenylate-binding protein 1 (Homo sapiens), P11940 | inhibition, % at 20 µM | actives 0.36% (n = 360,000) | AID 588489, 2011; in the data active = inhibition above about 35%, passing the limit was not always enough;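 note: plate controls were DMSO wells with GST-MLLE for no effect and wells lacking GST-MLLE protein for full effect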
MT1-MMP act inh = blockers of MT1-MMP proenzyme processing, primary screen, HT1080 RFP-PRO-GFP cells, GFP/RFP fluorescence. GFP/RFP ratio fluorescence, overnight; percent of plate control window, DMSO zero. AID 651647, 2012. GFP/RFP ratio change, % at 20 µM. Matrix metalloproteinase-14 (Homo sapiens), P50281. actives 0.061% (n = 360,000);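 active = GFP/RFP ratio change of at least 30% with cell ATP level not reduced by more than half and red fluorescence within 50% of control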
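Compound: 20 µM single dose, 1% DMSO / System: HT1080 RFP-PRO-GFP cells / Controls: DMSO and RFP-L50D-GFP cell wells / Read-out basis: GFP/RFP fluorescence ratio / Schedule: overnight compound exposure at 37 °C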
SKN-1 inh = suppressors of acrylamide-induced Pgst-4::GFP reporter in worms, primary screen, SKN-1 inhibitor project, whole organism, uHTS, GFP/RFP fluorescence ratio, strain VP596; C. elegans VP596 Pgst-4::GFP/RFP ratio, 24 h; AID 624304, 2012; actives 0.49% (n = 360,000); inhibition, % at 21.8 µM;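 active = interference check ratio from 0.5 to 1.5 plus GFP to RFP signal ratio inhibition reaching or exceeding a fixed threshold, cut at about 30% in these data, passing the limit was not always enough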
eIF4H inh = human eIF4H binding inhibitors, primary screen, translation initiation inhibitor project, biochemical, uHTS, fluorescence polarization. Eukaryotic translation initiation factor 4H (Homo sapiens), Q15056. eIF4H fluorescence polarization binding assay. inhibition, % at 35 µM. actives 0.94% (n = 290,000);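 note: calls also rest on retests at 20 µM and on dose response follow-up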
* hit, by the source's call; i = inactive; ? = inconclusive; / = not tested or not shown. Hits are enriched below; roughly 1.7% of the tested compounds scored in any of these assays. Unless noted, the rule behind the calls is not given here.

SMILES | PABP polyA inh | MLLE-PAM2 inh | MT1-MMP act inh | SKN-1 inh | eIF4H inh
CCN(CC(=O)Nc1c(F)cccc1F)C(=O)CCN1C(=O)c2cccc([N+](=O)[O-])c2C1=O | / | 16.4 | -3.1 | 0.2 | /
COc1cccc(CNC(=O)C2CCN(S(=O)(=O)c3ccc4c(c3)C(C)(C)C(=O)N4C)CC2)c1 | / | -14.9 | 4.7 | -5.6 | /
CN1CCc2c(sc3c2C(=O)NC(c2ccccn2)N3)C1 (stereo not given) | ? | 50.9 | -3.9 | 54.6 | ?
CCCN1C[C@H](CSC)C[C@@H]2c3cccc4[nH]cc(c34)C[C@H]21 | 2.0* | 20.4 | -9.7 | -19.0 | 100.5*
O=C(CN1CCN(Cc2ccccc2)CC1)N/N=C\C=C/c1ccco1 | 2.5* | -8.8 | 2.4 | -8.8 | ?
CN(C)S(=O)(=O)c1cccc(C(=O)N=C2N=C3C=CC(Cl)=CN3Cc3ccccc32)c1 | -0.5 | -15.2 | -2.9 | 56.6* | 6.0
Cc1c(C(c2ccccc2Br)c2c(C)n(C)n(-c3ccccc3)c2=O)c(=O)n(-c2ccccc2)n1C | 6.8 | -0.4 | -1.9 | 6.2 | -8.1
O=C1NC(c2ccc(Br)cc2)Nc2sc3c(c21)CCC3 (stereo not given) | 65.6* | -3.7 | -15.7 | 27.8 | 102.6*
O=C(CCCCl)Oc1ccc2cc(-c3ccc4ccccc4n3)c(=O)oc2c1 | -11.8 | 15.8 | -112.3 | 0.8 | 52.3*
CCOc1ccc(-n2c(SC)nc3c(c2=O)SCC3)cc1 | -8.0 | 2.3 | -0.5 | -25.8 | -8.5
CCCNC(=O)COC(=O)c1[nH]c(C)c(C(=O)OCC)c1C | 2.1 | -10.3 | 1.8 | 35.4* | -0.8
CC(C)CN1C=C2C(=O)C(C)(OC(=O)C3CCCC3)C(=O)C=C2C=C1c1ccsc1 (stereo not given) | 38.3* | 3.5 | -1.6 | 3.9 | 55.3
CC(C)c1ccc(/C=C/C(=O)Nc2nn[nH]n2)cc1 | -26.8 | / | / | / | -4.6
CCNC(=S)NS(=O)(=O)c1ccc(C)cc1 | -6.5 | 41.1* | -5.3 | -0.5 | 0.3
[N-]=[N+]=NC[C@H](Cc1ccccc1)N1CCN(Cc2ccccc2)CCC1=O | 7.6 | 8.6 | -0.1 | -5.2 | -0.8
O=C(/C=C/c1ccco1)Nc1cccc(NC(=O)/C=C/c2ccco2)n1 | 14.9 | -0.4 | -1.6 | 12.7 | ?
C=CCSC1=N/C(=C\C=C\c2ccco2)C(=O)S1 | 75.9* | 2.5 | -5.9 | 7.6 | 96.0*
Fc1ccc(CN2CC[C@H]3C=CCc4cccc(c43)C2)cc1 | / | 47.0* | -13.0 | 7.5 | /
Fc1ccc(OCc2nc3ccccc3s2)cc1 | -6.4 | -3.1 | -4.3 | 38.3* | 3.0
CC(C)Cn1c(N)c(C(=O)CSc2nnnn2-c2ccc(Cl)cc2)c(=O)n(C)c1=O | / | -20.2 | 1.8 | 1.2 | /
CC1CCC2(CC1)NC(=O)N(CC(=O)Nc1sc3c(c1C(N)=O)CCC3)C2=O (stereo not given) | 3.7* | -52.8 | -13.1 | 4.1 | 76.0*
CC(C)Cn1c(N)c(C(=O)CSc2nnnn2C)c(=O)n(C)c1=O | 4.2 | -6.8 | 3.7 | 43.4* | -3.2
Clc1cccc(/C=N/N2CCN(Cc3ccccc3)CC2)c1 | 10.3 | 10.8 | 10.0 | 44.1* | -1.5
O=C(CN1CCN(Cc2ccccc2Cl)CC1)N/N=C/C=C/c1ccco1 | -14.3 | -14.1 | -0.6 | 0.3 | 0.8
COC(CNC(=O)c1ccc2c(c1)nc(C)n2-c1cccc(C)c1)OC | 6.2 | -5.7 | 1.1 | 25.4 | -12.2
SMILES | PABP polyA inh | MLLE-PAM2 inh | MT1-MMP act inh | SKN-1 inh | eIF4H inh
Cc1ccc(S(=O)(=O)NNC2CC(=O)N(c3ccc(Br)cc3)C2=O)cc1 (stereo not given) | 2.6 | 7.4 | 4.4 | 4.8 | -1.5
O=C(/C=C\c1ccco1)c1ccc(NC(=O)c2ccco2)cc1 | 53.0* | -1.4 | -3.4 | 2.3 | ?
CC(O)/C=C/c1cccc[n+]1C (stereo not given) | 84.7* | -117.3 | -1.8 | 5.4 | 14.1
CCOC(=O)CSc1nc(N)c(C#N)c(-c2ccc(OC)cc2)c1C#N | 0.5 | -88.7 | 1.4 | 8.8 | 0.2
CC(C)(C)c1nnc(NC(=O)CCC2CCCCC2)s1 | / | 5.0 | -1.7 | 7.5 | /
CCOC(=O)c1cc(-c2ccco2)nn1-c1ccc(C)cc1 | 43.5 | -9.4 | -12.8 | 11.6 | 1.5
O=C(Cc1ccc(S(=O)(=O)N2CCOCC2)s1)Nc1nc2c(s1)CCCC2 | 41.7* | 9.4 | -16.6 | -7.1 | 59.5*
Cc1ccc(P(=O)(CSC(=N)N)c2ccc(C)cc2)cc1 | 6.9 | 27.5 | 5.9 | 1.0 | 3.4
CN(C)CCCNc1ccc(S(N)(=O)=O)cc1[N+](=O)[O-] | -4.5 | 11.6 | 6.5 | -7.1 | 7.1
N#Cc1ccc(NC(=O)COC(=O)CCNS(=O)(=O)c2ccccc2)cc1 | -0.8 | -7.2 | -0.9 | 13.8 | -3.6
CC(C)Cc1nc(SCC(=O)NCC2CCCO2)c2c(=O)n(C)c(=O)n(C)c2n1 (stereo not given) | 13.6 | 7.7 | 1.2 | 5.6 | -4.8
Fc1ccccc1-c1nc(-c2ccc(Cl)cc2)no1 | / | 5.3 | -8.3 | 36.0* | /
CCc1ccc(-c2nn(-c3cc(Cl)ccc3[N+](=O)[O-])c(=O)c3ccccc23)cc1 | 2.3 | 1.3 | -3.8 | 37.1* | 8.1
CCc1ccccc1N(C)S(=O)(=O)c1ccc(-c2cc(C)no2)s1 | 10.4 | -10.6 | -10.8 | 10.8 | -8.2
COc1c(C(=O)Nc2ccc(Br)cn2)ccc2ccccc12 | -4.5 | 5.7 | -0.9 | -4.3 | -2.0
C#CCSc1nc2sc3c(c2c(=O)n1C)CCC3 | 38.4* | -8.1 | -2.1 | 0.5 | 63.2*
N#CCC(=O)N/N=C/c1ccc(N2N=C(c3ccccc3)CC2c2ccccc2)cc1 (stereo not given) | -8.6 | -111.3 | -94.6 | 19.2 | 24.1
S=c1nc(NCCc2ccccc2Cl)c2ccccc2[nH]1 | 4.6 | -103.7 | -7.6 | 12.4 | 2.4
COc1cc(NC(=O)c2cc(-c3ccccc3Cl)on2)cc(OC)c1OC | -2.6 | 10.0 | -5.0 | 5.9 | -3.9
CCOC(=O)/C=c1\s/c(=C(\C#N)C(=O)NC)n(-c2ccccc2)c1=O | 20.0 | 5.1 | -3.5 | -14.5 | 39.8
COC(=O)C1(C)COP(=O)(NC23CC4CC(CC(C4)C2)C3)OC1 (stereo not given) | / | 6.7 | 2.6 | 2.0 | /
CCCn1c(CCC(=O)O)ccc1-c1ccc(OC)cc1 | 61.7* | -24.9 | -25.7 | 8.5 | 53.0*
O=C(COc1ccccc1)Nc1ccc(-c2nnc(-c3ccco3)o2)cc1 | -3.5 | 0.1 | 5.6 | 18.7 | -1.1
O=S(=O)(c1ccc(=S)[nH]c1)N1CCOCC1 | / | 46.0* | 2.8 | 4.1 | /
